Jurkat viability – cytotoxicity toward Jurkat T cells, primary screen, cytotoxicity control, cell-based, Jurkat E6.1, 60K MLSMR library. Jurkat E6.1 viability, ATP luminescence, 48 h. 1.2% of 56,000 active. AID 463, 2006. inhibition, % at 4 µM;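 active means inhibition above the mean inhibition of all tested compounds plus 3 SD, cut at about 28% in these data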
H69AR growth 86K – proliferation blockers of H69AR lung cancer cells, primary screen, cell-based, human, 86K library; H69AR lung tumor viability, ATP luminescence, 72 h; active compounds read low; viability, % at 10 µM; 6% of 85,000 active; AID 598, 2007;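 active means viability at or below 40%; inactive means viability above 40%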;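 further: multidrug resistant small cell line overexpressing MRP-1 efflux transporter; 100% = mean luminescence of untreated control wells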
HUVEC prolif 384 – inhibitors of HUVEC proliferation, primary screen, cell-based, 384-well | 1.1% of 86,000 active | CellTiter-Glo luminescence, 72 h; active compounds read low | viability, % at 10 µM (by protocol);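 active means viability at or below 30%; inactive means viability above 30%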;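 further: 100% = median luminescence of DMSO-only cell control wells on each plate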
Fibroblast inh – antiproliferative effect on LL 47 fibroblasts – human, LL 47 cells, CellTiter-Glo luminescence, primary screen; LL 47 human lung fibroblast viability, ATP luminescence; active compounds read low; 1.1% of 85,000 active; viability, % at 10 µM; AID 719, 2007;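 active means viability at or below 50% in the single dose screen; inactive means viability above 50%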;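 further: compound exposure lasted 72 h before the ATP readout; 100% = median luminescence of untreated cell-only wells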
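Material: human LL 47 lung fibroblast cells; quantity: 1,150 cells/well; medium: IMEM plus 15% FBS; doses: 0.1% DMSO in all compound wells; timing: overnight attachment after seeding, then 72 h compound exposure at 37 °C; detection: CellTiter-Glo luminescence; measure: % viability of median cell-only signal; controls: cell-only wells, no compound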
Active calls of the source: *; . = no result given. The list is not random: actives were taken first. Their share in the collection is about 6.4%.

SMILES	Jurkat viability	H69AR growth 86K	HUVEC prolif 384	Fibroblast inh
COc1ccc(-c2nn(-c3ccccc3)cc2/C=N/N2C(=O)CSC2=S)cc1	.	60	4.0*	59
Cc1ccsc1C1C=C(c2cccc(Br)c2)Nc2ncnn21 (configuration not stated)	1	51	75	100
COc1ccc(-c2cnc(N)nc2-c2ccc(OC)cc2O)cc1	9	49	89	103
CCn1c2ccccc2c2cc(NC(=O)CSc3nnc(-c4ccccc4OC)n3N)ccc21	5	.	72	91
CCc1ccc2[nH]c(=O)c(CN(CCCN3CCOCC3)C(=O)Nc3cccc(Cl)c3)cc2c1	4	29*	15*	61
COc1ccccc1NC(=O)CN1CCN(CC(=O)Nc2ccc3c(c2)OCO3)CC1	4	9.8*	94	103
COCCN1C(=O)c2ccccc2C(C(=O)NCCCN2CCCC2=O)C1c1c[nH]c2ccccc12 (configuration not stated)	1	96	92	88
Cn1c(=O)c2ncn(CC(=O)Nc3ccc4oc(-c5cccc6ccccc56)nc4c3)c2n(C)c1=O	-3	101	27*	60
COc1ccc(-c2nc(CS(=O)(=O)CC(=O)NCCc3cc(OC)ccc3OC)c(C)o2)cc1	-1	90	89	.
Cc1csc2ncc(C(=O)Nc3ccccc3F)c(=O)n12	1	71	81	93
O=C1NC(=S)SC1=C1CCCC1	.	79	102	105
O=C(NC1CCCCC1)Nn1c(-c2ccccc2)nc2ccccc2c1=O	.	94	90	100
CC(=O)c1cccc(NC(=O)Nc2ccc3c(c2)N(C)C(=O)CS3)c1	.	24*	34	93
CCOc1ccc(C(=O)Nc2cc(C)on2)cc1	-3	36*	99	.
CCOc1ccccc1-n1c(CN2CCN(C(=O)c3ccco3)CC2)nc2ccccc2c1=O	-1	63	52	15*
COC(=O)C(Cc1ccccc1)NC(=O)CSc1nc(N)cc(=O)[nH]1 (configuration not stated)	-6	82	96	99
CC1CCN(c2c(NCc3ccc(C(=O)NCC4COc5ccccc5O4)cc3)c(=O)c2=O)CC1 (configuration not stated)	-1	86	90	108
CCOC(=O)CSc1nc2c(sc(=S)n2-c2ccccc2OC)c(=O)n1Cc1ccco1	.	89	92	101
Cc1ccc(OCCOCCn2ccnc2)c(Br)c1	-9	98	90	90
COc1ccccc1N(CN1CCCC1=O)C(=O)COc1ccccc1	2	84	99	99
COC(CNC(=O)C1CC(=O)N(CCc2ccccc2)C1)OC (configuration not stated)	.	92	103	93
Cc1ccc(CNCc2cc3c(C(C)(C)C)nn(-c4ccccc4)c3[nH]c2=O)cc1	.	1.9*	67	65
COc1ccc(CCN(C(=O)c2ccc(F)cc2)C2=CC3CCC(C2)N3C)cc1OC (configuration not stated)	1	90	96	96
Cc1[nH]n(-c2ccc([N+](=O)[O-])cc2)c(=O)c1N=Nc1nc2ccccc2s1	.	35*	41	.
CC1=C(SCCC#N)S/C(=C2\SC(C)=C(SCCC#N)S2)S1	-3	26*	19*	100
SMILES	Jurkat viability	H69AR growth 86K	HUVEC prolif 384	Fibroblast inh
CC(=O)c1ccc2c3c(cccc13)C(=O)N(c1c(C)nn(C)c1C)C2=O	0	87	113	103
COc1ccc(NC(C)=O)cc1NC(C)C(=O)Nc1cccc2ccccc12 (configuration not stated)	.	77	104	98
Cc1nc2c(C(=O)O)cnn2c(C)c1Cc1ccccc1F	.	85	97	102
Cn1c(=O)c2c(SCc3ccccc3)nc(-c3ccco3)nc2n(C)c1=O	4	51	67	63
Cc1nc2c(sc3nc4c(cc32)COC(C)(C)C4)c(=O)n1CC(=O)NCc1ccco1	.	24*	49	55
COc1ccccc1C(=O)NCCN1CCN(C(=O)c2ccccc2OC)CC1	-4	85	93	99
COC(=O)c1c(C(=O)OC)c2ccncn2c1Cl	.	146	92	99
O=C(CSc1nnnn1-c1ccc(Cl)cc1)N1CCc2ccccc2C1	-7	94	104	95
Cc1cccc(C(=O)NNC2=C(C(=O)C(F)(F)F)CCC2)c1O	.	25*	37	65
CCCOC(=O)C1=C(C)NC2=C(C(=O)CCC2)C1c1cccc(OC)c1OC (configuration not stated)	0	94	88	99
CCC(=O)Oc1ccc(/C(CC)=C(\CC)c2ccc(OC(=O)CC)cc2)cc1	.	10*	55	70
COC(=O)c1ccc(Oc2nc(C(N)=O)cc(-c3ccccc3)n2)cc1	.	12*	101	99
CCOc1ccc2nc(NC(=O)c3ccoc3C)sc2c1	42*	20*	42	35*
Cc1noc(C)c1S(=O)(=O)N(C)CC(=O)Nc1ccc(F)cc1	.	109	99	109
CCOC(=O)c1c(C(C)(C)C)oc2ccc(O)cc12	.	30*	47	94
CC(=O)N(Cc1ccc(F)cc1)C1=C(NCCc2ccccc2)C(=O)c2ccccc2C1=O	.	1.2*	4.3*	1.8*
O=c1c2ccccc2nc(SCc2nc3ccccc3s2)n1Cc1ccco1	6	33*	42	60
CC(=O)Nc1ccc(Nc2ncnc3c2cnn3-c2cccc(C)c2)cc1	-3	.	.	.
O=C(Nc1nnc(C2CC2)o1)c1ccc(S(=O)(=O)N2CCCc3ccccc32)cc1	102*	18*	62	71
CC1CCN(C(=O)C2(NC(=O)Nc3cccc(F)c3)CCCCC2)CC1	.	101	101	98
Oc1cccc2ccc(/C=C/c3cccs3)nc12	.	12*	60	14*
CCOC(=O)Cc1c(C)nc2c(-c3ccccc3)c(-c3ccccc3)[nH]n2c1=O	.	32*	75	92
CS(=O)(=O)N1CCN(c2ccc(NC(=O)C(c3ccccc3)c3ccccc3)cc2)CC1	.	87	95	94
COc1ccccc1N1CCN(C(=O)CSc2nc3ccccc3c(=O)n2CC2CCCO2)CC1 (configuration not stated)	0	45	83	105
CC(O)/C=C/c1ccc2ccccc2n1 (configuration not stated)	15	23*	70	71
SMILES	Jurkat viability	H69AR growth 86K	HUVEC prolif 384	Fibroblast inh
COCCCNC(=O)c1ccc(Cn2c(=O)[nH]c3ccccc3c2=O)cc1	28	23*	59	70
N#Cc1c(SCC(=O)Nc2nccs2)nc2c(c1-c1ccco1)CCCC2	-1	23*	98	98
CCN=c1scc(-c2ccc3c(c2)NC(=O)CO3)n1N=C1CCCC1	36*	76	72	109
COc1ccc(OCC(O)Cn2cnc(-c3ccc(Br)cc3)c2)cc1 (configuration not stated)	.	39*	84	99
CCC(CC)C(=O)NCCc1ccc(S(N)(=O)=O)cc1	.	96	88	103
COc1ccc(C2=Nn3c(nnc3-c3ccco3)SC2)cc1	.	20*	66	78
CCCOc1ccc(/C=c2\sc3nc(-c4ccco4)nn3c2=O)cc1OCC	3	89	82	91
CCOc1ccc(NS(=O)(=O)c2ccc(NS(=O)(=O)c3ccccc3)cc2)cc1	.	63	83	93
O=C(NC1C=CS(=O)(=O)C1)c1sc2ccccc2c1Cl (configuration not stated)	22	1.7*	73	76

Source: PubChem BioAssay
